Assay outcomes: PubChem BioAssay, Johns Hopkins Ion Channel Center
TRPC4 inh: blocks the mouse TRPC4 cation channel; Q9QUQ5; HEK293 TRPC4beta/mu-opioid, DAMGO-evoked Fluo4 calcium flux; stronger effect = lower value; B-score at 10 µM; 0.39% of 300,000 active; AID 2247;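 active = B-score over 3 SD under the library average, no early fluorescence shift, positive overall ratio signal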
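System: stable TRPC4beta/mu-opioid receptor HEK293 cells; Dosing: single-point compound dosing; Measured by: Fluo4 Ca2+ flux fluorescence; Read-out basis: per-well B score of integrated baseline-normalized Fluo4 ratio.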
TRPC4 agonist: activators of mouse TRPC4 channel; 0.49% of 310,000 active; HEK293 TRPC4beta/mu-opioid, Fluo4 calcium fluorescence; stronger effect = higher value; Q9QUQ5; B-score at 10 µM;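 active = B-score above 5 SD of library B-scores, and initial fluorescence ratio not above library mean plus 5 SD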;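 also: positive B-score marks a calcium rise read as TRPC4 activation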
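Assay system – TRPC4beta and mu-opioid receptor HEK293 stable cells · Measured by – Fluo4 fluorescence, kinetic · Schedule – dye loading 45 min room temperature, 110 s kinetic read · Read-out – B-scored integrated calcium fluorescence ratio · Controls – buffer and maximal DAMGO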
TRPC6 inh: inhibitors of mouse TRPC6 channel. Q61143. HEK293-TRPC6, membrane potential dye, ACh-evoked depolarization; stronger effect = lower value. B-score at 10 µM. 1.1% of 310,000 active;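 active = B-score under library mean minus 3 SD, initial fluorescence not abnormally high, positive integrated signal ratio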;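 also: B-score derived from integrated fluorescence ratio over the kinetic read; more negative B-score means stronger inhibition of depolarization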
Target sequence (Q61143 whole entry, looked up): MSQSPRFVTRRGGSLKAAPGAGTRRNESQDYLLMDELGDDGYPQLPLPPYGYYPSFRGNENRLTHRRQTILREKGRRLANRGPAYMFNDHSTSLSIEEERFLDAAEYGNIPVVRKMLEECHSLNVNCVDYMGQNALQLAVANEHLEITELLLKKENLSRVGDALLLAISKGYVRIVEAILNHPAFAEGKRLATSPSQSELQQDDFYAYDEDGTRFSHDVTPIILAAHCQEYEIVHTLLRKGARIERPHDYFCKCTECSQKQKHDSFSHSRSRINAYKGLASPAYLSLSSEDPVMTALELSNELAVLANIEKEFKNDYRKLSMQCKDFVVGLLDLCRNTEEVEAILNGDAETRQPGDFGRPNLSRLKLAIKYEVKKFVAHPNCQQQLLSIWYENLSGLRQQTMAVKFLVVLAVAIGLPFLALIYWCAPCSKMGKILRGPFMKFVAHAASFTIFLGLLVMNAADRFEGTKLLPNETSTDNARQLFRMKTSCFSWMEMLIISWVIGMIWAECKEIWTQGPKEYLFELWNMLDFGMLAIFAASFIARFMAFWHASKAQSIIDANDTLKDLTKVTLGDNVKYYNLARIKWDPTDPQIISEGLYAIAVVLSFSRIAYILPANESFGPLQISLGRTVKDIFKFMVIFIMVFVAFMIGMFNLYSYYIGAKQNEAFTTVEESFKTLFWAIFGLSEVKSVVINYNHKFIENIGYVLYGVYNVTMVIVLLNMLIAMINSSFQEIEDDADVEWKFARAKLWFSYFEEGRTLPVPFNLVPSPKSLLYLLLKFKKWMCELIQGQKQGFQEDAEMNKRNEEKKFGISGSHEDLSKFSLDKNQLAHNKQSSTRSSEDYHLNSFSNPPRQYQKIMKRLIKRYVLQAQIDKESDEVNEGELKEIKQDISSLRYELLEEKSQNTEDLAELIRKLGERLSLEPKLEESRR
Kir21 block: blocks the mouse Kir2.1 inward-rectifier potassium channel; 0.85% of 310,000 active; HEK293-Kir2.1, FluxOR thallium flux fluorescence; stronger effect = lower value; B-score at 10 µM; P35561;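 active = fluorescence ratio B-score at or below minus 3 SD of library scores, with starting-brightness B-score within 2 SD, cut at about -4.2 in these data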;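 also: channel flux triggered by added potassium and thallium sulfate stimulus; B-score of peak minus minimum fluorescence over baseline after thallium stimulus; more negative B-score means stronger Kir2.1 block with less thallium influx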
TRPC4 potent: allosteric potentiators of mouse TRPC4 channel | B-score at 10 µM | HEK293 TRPC4beta/mu-opioid, DAMGO EC20, Fluo-4 Ca2+ flux; stronger effect = higher value | Q9QUQ5 | AID 2227 | 0.42% of 310,000 active;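 active = B-score of calcium response area above 5 SD of library B-scores, with initial fluorescence ratio within 5 SD of library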;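 also: B-score of integrated fluorescence ratio over time as area under calcium response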
TRPC6 act: activates the mouse TRPC6 cation channel; 0.13% of 310,000 active; AID 2550; Q61143; B-score at 10 µM; HEK293-TRPC6 membrane potential dye fluorescence; stronger effect = higher value;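 active = B-score of the integrated fluorescence ratio above library mean plus 3 SD, and starting fluorescence ratio within library mean plus 5 SD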;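 also: higher score means more depolarization so channel activation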
Active calls of the source: *; i = inactive. In the library only some 3% were active in any assay of this set; here they are far more common.

SMILES | TRPC4 inh | TRPC4 agonist | TRPC6 inh | Kir21 block | TRPC4 potent | TRPC6 act
O=C(C1CCCN(Cc2ccccc2F)C1)N1CCc2ccccc2C1 (stereo unspecified) | i | 110* | i | -0.25 | i | i
CC(=O)Nc1ccc(SCC(=O)Nc2ccccc2-c2ccccc2)cc1 | i | i | i | -4.3* | i | i
CCCCc1nc(N2CCOCC2)c(C#N)c2c1CCCC2 | -6* | i | i | 0.07 | i | i
CC(C)(C)OC(=O)N1CCC[C@H]1c1nnc(SCc2ccccc2Cl)o1 | i | i | i | -8* | i | i
Cc1cccc(Nc2nc(NCc3ccco3)c3ccccc3n2)c1 | i | i | i | -14* | i | i
N#Cc1c(NCCCO)nc(-c2ccccc2)c2c1CCCC2 | i | 49* | i | -0.84 | i | i
Cc1cc(C)n2nc(-c3ccc(Cl)cc3)cc2n1 | i | i | i | -0.15 | i | i
COc1cc(CCCN2C(=S)NC[C@@H]2CC2CCCCC2)cc(OC)c1OC | i | i | i | -4.3* | i | i
O=C(c1cc2cc([N+](=O)[O-])ccc2s1)N1CCCCC1 | i | i | i | 0.81 | i | i
CN(c1ccccc1)c1ccc(/C=C/[N+](=O)[O-])cc1 | i | i | i | -11* | i | i
Cc1nn(-c2ccccc2)c(-c2ccccc2[N+](=O)[O-])c1C(=O)O | i | i | i | -0.12 | i | i
CNC(=S)N/N=C(\C)c1ccc(C)c(C)c1 | i | i | i | 0.04 | i | i
Cc1ccc(C)c(S(=O)(=O)N2CCCCC2CCNC(=O)C(=O)NCc2ccncc2)c1 (stereo unspecified) | i | i | i | -0.96 | i | i
CC(=O)Oc1ccc(/C=C(\NC(=O)c2ccco2)C(=O)NCc2ccccc2)cc1 | -7* | i | i | 1 | i | i
CC1(C(=O)NCc2ccc(Cl)c(Cl)c2)Oc2cccnc2NC1=O (stereo unspecified) | i | i | i | 0.08 | i | i
Cc1onc(-c2ccccc2Cl)c1NC(=O)NCc1cccs1 | i | i | i | -0.81 | i | i
Cc1ccc(OCCCCCN2CCOCC2)cc1 | i | i | i | 1.5 | i | i
CCn1c(CN2CCN(C(c3ccccc3)c3ccccc3)CC2)nc2c1c(=O)n(C)c(=O)n2C | i | i | i | 0.1 | 17* | i
CN(Cc1cccs1)C(=O)Cn1cnc2ccccc2c1=O | i | i | i | -0.65 | i | i
CCCCN(C)CCCNC(=O)c1cc(-c2cccnc2)nc2ccccc12 | i | i | i | -0.01 | i | i
COc1ccc(C(CNC(=O)CCOc2ccccc2)N(C)C)cc1 (stereo unspecified) | i | 154* | i | -0.37 | i | i
Cc1cccc(NC(=S)NCc2ccc(F)cc2)c1C | i | i | i | 0.19 | i | i
CC1CCN(CCCNS(=O)(=O)c2cc(Br)cc3c2N(C(=O)C2CC2)CC3)CC1 | i | 105* | i | -0.13 | i | i
COc1ccccc1C(C)NS(=O)(=O)c1cccs1 (stereo unspecified) | i | i | i | -4.5* | i | i
CCCCN(CC)CCNC(=O)c1cc2c(-c3ccc(Cl)cc3)nn(C)c2s1 | i | 94* | i | -1.8 | i | i
CCOc1ccc(CCNC(=O)CCOc2cc(C)ccc2C)cc1OCC | i | i | i | -5.1* | i | i
CC(C)c1ccc(C(C)NCCS(=O)(=O)c2ccc(Br)cc2)cc1 (stereo unspecified) | i | i | i | -4.7* | 19* | i
CCCCN1C2=NCCCN2c2cc(C)c(C)cc21 | -7* | i | i | -0.55 | i | i
O=C(O)c1ccc(Cl)cc1Nc1nc2cc(Cl)ccc2o1 | -6* | i | i | 0.75 | i | i
